Assay results taken from ChEMBL document CHEMBL1139435, “Beta-oxygenated analogues of the 5-HT2A serotonin receptor agonist 1-(4-bromo-2,5-dimethoxyphenyl)-2-aminopropane” (J Med Chem, 2004).

Key:
[1] = target: 5-hydroxytryptamine receptor 2A (Rattus norvegicus) (UniProt P14842); test: Efficacy as 5-HT2A receptor-mediated intracellular calcium [Ca2+] mobilization in rat A7r5 cells; format: functional, cell-based
Outline: (§1)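 Rat A7r5 vascular smooth muscle cells grown in DMEM/10% FBS, seeded at 20 000 cells/well, cultured 2 days. Loaded with calcium dye in HBSS/20 mM HEPES/2.5 mM probenecid pH 7.4 for 1 h at 23 °C. Response is peak minus basal fluorescence, expressed as % of maximal 5-HT response.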

[2] = target: T1, 5-hydroxytryptamine receptor 2A (Rattus norvegicus, UniProt P14842); test: Serotonin 5-HT2A receptor-mediated intracellular calcium [Ca2+] mobilization in rat A7r5 cells; format: functional, cell-based; outline: as §1
T1 sequence (P14842 whole entry): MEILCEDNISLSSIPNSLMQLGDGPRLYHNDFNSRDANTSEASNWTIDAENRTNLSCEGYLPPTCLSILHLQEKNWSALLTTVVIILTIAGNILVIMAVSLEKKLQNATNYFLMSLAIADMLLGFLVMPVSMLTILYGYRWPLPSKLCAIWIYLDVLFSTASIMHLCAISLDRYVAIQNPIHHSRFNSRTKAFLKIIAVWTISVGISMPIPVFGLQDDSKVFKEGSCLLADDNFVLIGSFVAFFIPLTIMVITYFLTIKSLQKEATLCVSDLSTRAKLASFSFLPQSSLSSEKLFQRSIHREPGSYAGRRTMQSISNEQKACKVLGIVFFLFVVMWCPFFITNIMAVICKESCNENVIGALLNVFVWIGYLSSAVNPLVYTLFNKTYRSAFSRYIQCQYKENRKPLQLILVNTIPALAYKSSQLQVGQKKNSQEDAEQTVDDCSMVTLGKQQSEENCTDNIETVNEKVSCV

[3] = target: T1, 5-hydroxytryptamine receptor 2A; test: Binding affinity for 5-HT2A serotonin receptor
Outline: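 Incubated 1 h at 23 °C. Nonspecific binding defined with methiothepin (10 µM final). Ended by vacuum filtration over GF/B filters presoaked in 0.3% polyethyleneimine, washed with ice-cold buffer. Bound counts read by scintillation. IC50 for displacing labelled DOI binding.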

Monkey [4] = test: Percent reduction of intraocular pressure after 1 hour following topical ocular administration to normal eye conscious cynomolgus monkeys; format: functional, Cercopithecidae
Outline: (§2)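 Conscious cynomolgus monkeys dosed topically in the eye with 300 µg in phosphate-buffered saline, pH 7.4. Vehicle was given to test eyes of five or six further animals. IOP measured at baseline and at 1, 3 and 6 h. Values are % reduction from baseline.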

Monkey [5] = test: Percent reduction of intraocular pressure after 3 hours following topical ocular administration to normal eye conscious cynomolgus monkeys; format: functional, Cercopithecidae; outline: as §2
Monkey [6] = test: Percent reduction of intraocular pressure after 6 hours following topical ocular administration to normal eye conscious cynomolgus monkeys; format: functional, Cercopithecidae; outline: as §2

5-hydroxytryptamine receptor 2A (Rattus norvegicus), sequence (P14842 whole entry): as above

SMILES | Efficacy [1] [%] | EC50 [2] [nM] | Ki [3] [nM] | Reduction (Monkey [4]) [%] | Reduction (Monkey [5]) [%] | Reduction (Monkey [6]) [%]
COc1cc([C@H](OC)[C@H](C)N)c(OC)cc1Br | 31 | 1410 | 6 | – | – | –
COc1cc([C@@H](OC)[C@@H](C)N)c(OC)cc1Br | 93 | 130 | 0.3 | 19 | 27.5 | 25.5
COc1cc(C[C@@H](C)N)c(OC)cc1I | – | – | – | 15.2 | 31 | 34.4
COc1cc(C(CN)OC)c(OC)cc1Br (stereo not given) | 63 | 120 | 2 | – | – | –
COc1cc([C@@H](O)[C@@H](C)N)c(OC)cc1Br | 50 | 100 | 0.5 | 10.7 | 19 | 22.1
COc1cc([C@H](O)[C@@H](C)N)c(OC)cc1Br | 20 | – | 9.2 | – | – | –
CC[C@H](N)[C@H](O)c1cc(OC)c(Br)cc1OC | 5 | – | 20.3 | – | – | –
COc1ccc(OC)c(C[C@@H](C)N)c1 | 34 | 740 | 9.2 | – | – | –
COc1cc([C@H](O)[C@H](C)N)c(OC)cc1Br | 16 | – | 10 | – | – | –
COc1cc(CC(C)N)c(OC)cc1Br (stereo not given) | 38 | – | – | – | – | –
COc1cc([C@@H](O)[C@H](C)N)c(OC)cc1Br | 22 | 840 | 1.1 | – | – | –
COc1cc(C2CNCCO2)c(OC)cc1Br (stereo not given) | 4 | – | 20.6 | – | – | –
COc1cc(C(O)CN)c(OC)cc1Br (stereo not given) | 8 | – | 2.1 | – | – | –
CCC(N)Cc1cc(OC)c(Br)cc1OC (stereo not given) | 15 | – | 7.6 | – | – | –
